Our source for the ED50 values is ChEMBL document CHEMBL1124607, “Studies on antitumor agents. 8. Antitumor activities of O-alkyl derivatives of 2'-deoxy-5-(trifluoromethyl)uridine and 2'-deoxy-5-fluorouridine” (1989).

A value given as a limit tells only on which side of the number the result lay.

What is called ED50 is the dose that gives a 50% effect, or the effect in half of the subjects. Low values mean greater potency, high ones weaker potency.

The species entered for the assay is Mus musculus. As to the kind of experiment: Antitumor activity against transplanted tumor sarcoma 180 expressed as effective dose. It counts as functional. The gist of the method:
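Male ICR mice, five weeks old, implanted s.c. in the axilla with 5×10^6 sarcoma 180 cells. Starting 24 h after implant, compounds were given orally once daily for 7 consecutive days as a suspension in 0.5% CMC with 0.1% Tween 80. Seven mice per dose. Tumors were excised and weighed on day 10, and inhibition was taken from treated/control tumor weight.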
In turn, `Cc1ccccc1COC[C@H]1O[C@@H](n2cc(C(F)(F)F)c(=O)[nH]c2=O)C[C@@H]1O` yielded a 50% effective dose (ED50) of over 40 mg/kg/day.
In the case of `O=c1[nH]c(=O)n([C@H]2C[C@H](OCc3ccc(Cl)cc3)[C@@H](CO)O2)cc1C(F)(F)F` it was under 10 mg/kg/day; in that of `COc1ccc(COC[C@H]2O[C@@H](n3cc(C(F)(F)F)c(=O)[nH]c3=O)C[C@@H]2O)cc1`, over 40 mg/kg/day; in that of `Cc1cccc(CO[C@H]2C[C@H](n3cc(C(F)(F)F)c(=O)[nH]c3=O)O[C@@H]2CO)c1`, 36 mg/kg/day.
`Cc1cccc(COC[C@H]2O[C@@H](n3cc(C(F)(F)F)c(=O)[nH]c3=O)C[C@@H]2O)c1`: it took a dose of 28 mg/kg/day to reach the 50% effect level (ED50).
With `Cc1ccccc1CO[C@H]1C[C@H](n2cc(C(F)(F)F)c(=O)[nH]c2=O)O[C@@H]1CO` the figure was 40 mg/kg/day.
In the case of `CCOC[C@H]1O[C@@H](n2cc(C(F)(F)F)c(=O)n(C(=O)c3ccccc3)c2=O)C[C@@H]1O` it was 23 mg/kg/day.
With `O=C(c1ccccc1)n1c(=O)c(C(F)(F)F)cn([C@H]2C[C@H](OCc3ccccc3)[C@@H](CO)O2)c1=O` the figure was 26 mg/kg/day.
`CCO[C@H]1C[C@H](n2cc(C(F)(F)F)c(=O)[nH]c2=O)O[C@@H]1CO` showed an ED50 of 15 mg/kg/day.
With `CCO[C@H]1C[C@H](n2cc(C(F)(F)F)c(=O)n(C(=O)c3ccccc3)c2=O)O[C@@H]1CO` the figure was 37 mg/kg/day; with `O=c1[nH]c(=O)n([C@H]2C[C@H](OCc3ccccc3)[C@@H](COCc3ccccc3)O2)cc1C(F)(F)F`, over 40 mg/kg/day.
With `CCOC[C@H]1O[C@@H](n2cc(C(F)(F)F)c(=O)[nH]c2=O)C[C@@H]1O` the figure was 14 mg/kg/day; with `O=c1[nH]c(=O)n([C@H]2C[C@H](O)[C@@H](COCc3ccc(Cl)cc3)O2)cc1C(F)(F)F`, 14 mg/kg/day; with `O=c1[nH]c(=O)n([C@H]2C[C@H](OCc3ccccc3)[C@@H](CO)O2)cc1C(F)(F)F`, 13 mg/kg/day.
Regarding `CCO[C@H]1C[C@H](n2cc(F)c(=O)[nH]c2=O)O[C@@H]1CO`, the median effective dose (ED50) was over 40 mg/kg/day.
In the case of `O=c1[nH]c(=O)n([C@H]2C[C@H](OCc3ccccc3)[C@@H](CO)O2)cc1F` it was 12 mg/kg/day; in that of `CCOC[C@H]1O[C@@H](n2cc(F)c(=O)[nH]c2=O)C[C@@H]1O`, 39 mg/kg/day; in that of `O=c1c(C(F)(F)F)cn([C@H]2C[C@H](O)[C@@H](CO)O2)c(=O)n1Cc1ccccc1`, over 40 mg/kg/day.
With `O=c1[nH]c(=O)n([C@H]2C[C@H](O)[C@@H](COCc3ccccc3)O2)cc1C(F)(F)F` the figure was 15 mg/kg/day; with `COc1ccc(CO[C@H]2C[C@H](n3cc(C(F)(F)F)c(=O)[nH]c3=O)O[C@@H]2CO)cc1`, over 40 mg/kg/day; with `O=c1[nH]c(=O)n([C@H]2C[C@H](O)[C@@H](COCc3ccccc3)O2)cc1F`, 16 mg/kg/day.
Take `O=c1nc(OCc2ccccc2)c(C(F)(F)F)cn1[C@H]1C[C@H](O)[C@@H](CO)O1`: the ED50 is over 40 mg/kg/day.
With `CCOC[C@H]1O[C@@H](n2cc(C(F)(F)F)c(=O)[nH]c2=O)C[C@@H]1OCC` the figure was 25 mg/kg/day; with `O=C(c1ccccc1)n1c(=O)c(C(F)(F)F)cn([C@H]2C[C@H](O)[C@@H](COCc3ccccc3)O2)c1=O`, 26 mg/kg/day; with `O=c1[nH]c(=O)n([C@H]2C[C@H](O)[C@@H](CO)O2)cc1F` [FLOXURIDINE], 84 mg/kg/day.
In the case of `O=c1[nH]c(=O)n([C@H]2C[C@H](O)[C@@H](CO)O2)cc1C(F)(F)F` [TRIFLURIDINE] it was 63 mg/kg/day.
